Laboratory results from paper PMC4980839 (Archiv der Pharmazie, 2010).
Read-outs that look alike come from different tables or passages of the source.

Legend:
Type in all cases: biochemical
human PDE5 = human PDE5 (Homo sapiens, UniProt O76074); assay: PDE5 inhibition, IMAP fluorescence polarization phosphodiesterase assay; details: for inhibition at 50 µM: read-out: % cGMP inhibition (50 μM)
PDE3B = PDE3B (Homo sapiens, UniProt Q13370); assay: PDE3B inhibition
In short: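 Reaction started with a substrate solution of 50 nM TAMRA-cGMP and/or Fl-cAMP. Run 60 min at room temperature, stopped with IMAP binding solution. Hydrolysis read as fluorescence polarization (TAMRA 530–590 nm).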

PDE4B = PDE4B (Homo sapiens, UniProt Q07343); assay: PDE4B inhibition
Sequence of PDE4B (Q07343 whole entry): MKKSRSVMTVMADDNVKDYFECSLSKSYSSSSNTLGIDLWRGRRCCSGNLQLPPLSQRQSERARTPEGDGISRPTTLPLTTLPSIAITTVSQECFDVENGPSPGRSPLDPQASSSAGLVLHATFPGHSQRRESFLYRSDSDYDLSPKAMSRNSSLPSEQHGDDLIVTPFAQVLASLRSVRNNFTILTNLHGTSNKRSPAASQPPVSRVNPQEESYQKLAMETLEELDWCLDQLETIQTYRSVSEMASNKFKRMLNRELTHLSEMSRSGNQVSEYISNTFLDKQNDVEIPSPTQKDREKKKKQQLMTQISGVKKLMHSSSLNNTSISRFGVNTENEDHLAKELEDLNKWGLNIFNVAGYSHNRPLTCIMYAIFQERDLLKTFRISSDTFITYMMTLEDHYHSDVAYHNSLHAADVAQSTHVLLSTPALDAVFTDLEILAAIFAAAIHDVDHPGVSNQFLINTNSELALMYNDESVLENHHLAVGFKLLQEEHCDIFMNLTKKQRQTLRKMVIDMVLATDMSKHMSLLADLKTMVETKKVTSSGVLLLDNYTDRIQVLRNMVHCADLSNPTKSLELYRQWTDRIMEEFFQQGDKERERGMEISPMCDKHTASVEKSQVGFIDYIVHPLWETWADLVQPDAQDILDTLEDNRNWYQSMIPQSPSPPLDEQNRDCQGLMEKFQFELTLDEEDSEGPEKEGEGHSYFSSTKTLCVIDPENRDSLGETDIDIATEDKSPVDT

PDE11A = PDE11A (Homo sapiens, UniProt Q9HCR9); assay: PDE11A inhibition
Sequence of PDE11A (Q9HCR9 whole entry): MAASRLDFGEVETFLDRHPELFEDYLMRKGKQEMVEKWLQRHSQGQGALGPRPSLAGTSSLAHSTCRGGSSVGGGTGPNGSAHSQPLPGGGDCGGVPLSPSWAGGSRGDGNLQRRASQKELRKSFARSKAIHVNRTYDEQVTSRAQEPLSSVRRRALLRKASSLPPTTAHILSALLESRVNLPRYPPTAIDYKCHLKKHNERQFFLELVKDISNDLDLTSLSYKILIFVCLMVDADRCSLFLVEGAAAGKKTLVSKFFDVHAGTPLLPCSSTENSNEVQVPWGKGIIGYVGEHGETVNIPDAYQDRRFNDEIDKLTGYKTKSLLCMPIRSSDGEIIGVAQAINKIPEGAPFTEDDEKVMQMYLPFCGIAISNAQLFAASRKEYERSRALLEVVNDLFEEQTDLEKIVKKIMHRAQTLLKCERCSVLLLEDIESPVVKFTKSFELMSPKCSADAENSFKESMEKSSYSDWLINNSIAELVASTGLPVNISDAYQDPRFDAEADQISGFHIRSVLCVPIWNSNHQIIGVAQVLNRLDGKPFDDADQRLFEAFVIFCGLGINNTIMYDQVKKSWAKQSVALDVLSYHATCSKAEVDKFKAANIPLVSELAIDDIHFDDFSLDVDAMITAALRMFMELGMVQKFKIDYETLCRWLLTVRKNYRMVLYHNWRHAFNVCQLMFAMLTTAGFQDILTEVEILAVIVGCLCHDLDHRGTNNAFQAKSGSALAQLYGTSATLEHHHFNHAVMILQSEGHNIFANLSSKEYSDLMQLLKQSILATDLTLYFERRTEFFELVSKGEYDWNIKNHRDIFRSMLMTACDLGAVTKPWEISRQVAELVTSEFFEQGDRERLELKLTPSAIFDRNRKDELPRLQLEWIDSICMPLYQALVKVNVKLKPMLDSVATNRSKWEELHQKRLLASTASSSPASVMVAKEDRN

[1] = read-out: IC50 PDE3B cGMP, cGMP as substrate

Sequence of PDE3B (Q13370 592-1112 limits assumed): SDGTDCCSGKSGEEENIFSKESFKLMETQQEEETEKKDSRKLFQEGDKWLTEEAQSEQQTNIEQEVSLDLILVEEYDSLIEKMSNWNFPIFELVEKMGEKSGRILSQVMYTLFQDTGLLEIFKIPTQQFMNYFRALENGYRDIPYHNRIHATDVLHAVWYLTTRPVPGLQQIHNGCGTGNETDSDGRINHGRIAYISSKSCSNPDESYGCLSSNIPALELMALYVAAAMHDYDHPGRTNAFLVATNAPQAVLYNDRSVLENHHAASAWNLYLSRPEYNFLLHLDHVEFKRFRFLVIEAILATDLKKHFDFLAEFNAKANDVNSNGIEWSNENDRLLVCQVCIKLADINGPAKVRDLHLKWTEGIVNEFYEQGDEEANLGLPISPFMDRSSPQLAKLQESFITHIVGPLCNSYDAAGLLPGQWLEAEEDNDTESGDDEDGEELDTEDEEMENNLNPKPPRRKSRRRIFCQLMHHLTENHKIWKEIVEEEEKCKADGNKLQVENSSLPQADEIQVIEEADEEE

Row | inhibition at 50 µM (human PDE5) [%] | Structure (SMILES) | also measured
1 | 35 | COC(=O)[C@H]1Cc2c([nH]c3ccccc23)[C@@H](c2ccc(Cl)cc2)N1 [I, Methyl (1R,3R)-1-(4 chlorophenyl)-2,3,4,9-tetrahydro-1H-β-carboline-3-carboxylate] | 
2 | 4 | COC(=O)[C@H]1Cc2c([nH]c3ccccc23)[C@H](c2ccc(Cl)cc2)N1 [II, Methyl (1S,3R)-1-(4-chlorophenyl)-2,3,4,9-tetrahydro-1H-β-carboline-3-carboxylate] | 
3 | 9 | COC(=O)[C@@H]1Cc2c([nH]c3ccccc23)[C@H](c2ccc(Cl)cc2)N1 [III, Methyl (1S,3S)-1-(4-chlorophenyl)-2,3,4,9-tetrahydro-1H-β-carboline-3-carboxylate] | 
4 | 48 | COC(=O)[C@@H]1Cc2c([nH]c3ccccc23)[C@@H](c2ccc(Cl)cc2)N1 [IV, Methyl (1R,3S)-1-(4-chlorophenyl)-2,3,4,9-tetrahydro-1H-β-carboline-3-carboxylate] | 
5 | 100 | CC(C)(C)N1C(=O)[C@H]2Cc3c([nH]c4ccccc34)[C@@H](c3ccc(Cl)cc3)N2C1=O [IX, (5R,11aR)-2-tert-Butyl-5-(4-chlorophenyl)-5,6,11,11a-tetrahydro-1H-imidazo[1’,5’:1,6]pyrido[3,4-b]indole-1,3(2H)-dione] | IC50 (human PDE5): 600 nM
6 |  | CN1CC(=O)N2[C@H](c3ccc4c(c3)OCO4)c3[nH]c4ccccc4c3C[C@@H]2C1=O [Tadalafil, reference compound] | IC50 (PDE3B): > 50000 nM; IC50 (PDE3B; [1]): > 50000 nM
7 | 85 | CCN1C(=O)[C@H]2Cc3c([nH]c4ccccc34)[C@@H](c3ccc(Cl)cc3)N2C1=O [V, (5R,11aR)-2-Ethyl-5-(4-chlorophenyl)-5,6,11,11a-tetrahydro-1H-imidazo[1’,5’:1,6]pyrido[3,4-b]indole-1,3(2H)-dione] | IC50 (human PDE5): 1100 nM
8 | 47 | CCN1C(=O)[C@H]2Cc3c([nH]c4ccccc34)[C@H](c3ccc(Cl)cc3)N2C1=O [VI, (5S,11aR)-2-Ethyl-5-(4-chlorophenyl)-5,6,11,11a-tetrahydro-1H-imidazo[1’,5’:1,6]pyrido[3,4-b]indole-1,3(2H)-dione] | 
9 | 30 | CCN1C(=O)[C@@H]2Cc3c([nH]c4ccccc34)[C@H](c3ccc(Cl)cc3)N2C1=O [VII, (5S,11aS)-2-Ethyl-5-(4-chlorophenyl)-5,6,11,11a-tetrahydro-1H-imidazo[1’,5’:1,6]pyrido[3,4-b]indole-1,3(2H)-dione] | 
10 | 102 | CCN1C(=O)[C@@H]2Cc3c([nH]c4ccccc34)[C@@H](c3ccc(Cl)cc3)N2C1=O [VIII, (5R,11aS)-2-Ethyl-5-(4-chlorophenyl)-5,6,11,11a-tetrahydro-1H-imidazo[1’,5’:1,6]pyrido[3,4-b]indole-1,3(2H)-dione] | 
11 | 54 | CC(C)(C)N1C(=O)[C@H]2Cc3c([nH]c4ccccc34)[C@H](c3ccc(Cl)cc3)N2C1=O [X, (5S,11aR)-2-tert-Butyl-5-(4-chlorophenyl)-5,6,11,11a-tetrahydro-1H-imidazo[1’,5’:1,6]pyrido[3,4-b]indole-1,3(2H)-dione] | 
12 | 20 | CC(C)(C)N1C(=O)[C@@H]2Cc3c([nH]c4ccccc34)[C@H](c3ccc(Cl)cc3)N2C1=O [XI, (5S,11aS)-2-tert-Butyl-5-(4-chlorophenyl)-5,6,11,11a-tetrahydro-1H-imidazo[1’,5’:1,6]pyrido[3,4-b]indole-1,3(2H)-dione] | 
13 | 83 | CC(C)(C)N1C(=O)[C@@H]2Cc3c([nH]c4ccccc34)[C@@H](c3ccc(Cl)cc3)N2C1=O [XII, (5R,11aS)-2-tert-Butyl-5-(4-chlorophenyl)-5,6,11,11a-tetrahydro-1H-imidazo[1’,5’:1,6]pyrido[3,4-b]indole-1,3(2H)-dione] | IC50 (human PDE5): > 10000 nM
14 | 22 | O=C1[C@H]2Cc3c([nH]c4ccccc34)[C@@H](c3ccc(Cl)cc3)N2C(=O)N1c1ccc(Cl)cc1 [XIII, (5R,11aR)-2,5-Bis(4-chlorophenyl)-5,6,11,11a-tetrahydro-1H-imidazo[1’,5’:1,6]pyrido[3,4-b]indole-1,3(2H)-dione] | 
15 | 29 | O=C1[C@H]2Cc3c([nH]c4ccccc34)[C@H](c3ccc(Cl)cc3)N2C(=O)N1c1ccc(Cl)cc1 [XIV, (5S,11aR)-2,5-Bis(4-chlorophenyl)-5,6,11,11a-tetrahydro-1H-imidazo[1’,5’:1,6]pyrido[3,4-b]indole-1,3(2H)-dione] | 
16 |  | COC(=O)[C@@H]1Cc2c([nH]c3ccccc23)[C@H](c2ccc(Cl)cc2)N1C(=O)CCl [XIX, Methyl (1S, 3S)-1-(4-chlorophenyl)-2-(chloroacetyl)-2,3,4,9-tetrahydro-1H-b-carboline-3-carboxylate] | % cGMP inhibition (50 μM) (human PDE5; PDE5, compound at 50 μM, triplicate, TAMRA-cGMP substrate): 6%
17 | 33 | O=C1[C@@H]2Cc3c([nH]c4ccccc34)[C@H](c3ccc(Cl)cc3)N2C(=O)N1c1ccc(Cl)cc1 [XV, (5S,11aS)-2,5-Bis(4-chlorophenyl)-5,6,11,11a-tetrahydro-1H-imidazo[1’,5’:1,6]pyrido[3,4-b]indole-1,3(2H)-dione] | 
18 | 84 | O=C1[C@@H]2Cc3c([nH]c4ccccc34)[C@@H](c3ccc(Cl)cc3)N2C(=O)N1c1ccc(Cl)cc1 [XVI, (5R,11aS)-2,5-Bis(4-chlorophenyl)-5,6,11,11a-tetrahydro-1H-imidazo[1’,5’:1,6]pyrido[3,4-b]indole-1,3(2H)-dione] | IC50 (human PDE5): 1090 nM
19 | 25 | COC(=O)[C@H]1Cc2c([nH]c3ccccc23)[C@@H](c2ccc(Cl)cc2)N1C(=O)CCl [XVII, Methyl (1R,3R)-1-(4-chlorophenyl)-2-(chloroacetyl)-2,3,4,9-tetrahydro-1H-β-carboline-3-carboxylate] | 
20 | 6 | COC(=O)[C@H]1Cc2c([nH]c3ccccc23)[C@H](c2ccc(Cl)cc2)N1C(=O)CCl [XVIII, Methyl (1S,3R)-1-(4-chlorophenyl)-2-(chloroacetyl)-2,3,4,9-tetrahydro-1H-β-carboline-3-carboxylate] | 
21 | 78 | COC(=O)[C@@H]1Cc2c([nH]c3ccccc23)[C@@H](c2ccc(Cl)cc2)N1C(=O)CCl [XX, Methyl (1R,3S)-1-(4-chlorophenyl)-2-(chloroacetyl)-2,3,4,9-tetrahydro-1H-β-carboline-3-carboxylate] | 
22 | 80 | CCN1CC(=O)N2[C@@H](c3ccc(Cl)cc3)c3[nH]c4ccccc4c3C[C@@H]2C1=O [XXII, (6S,12aR)-2-Ethyl-6-(4-chlorophenyl)-2,3,6,7,12,12a-hexahydropyrazino[1’,2’:1,6]pyrido[3,4-b]indole-1,4-dione] | IC50 (human PDE5): 1720 nM
23 | 45 | CCN1CC(=O)N2[C@@H](c3ccc(Cl)cc3)c3[nH]c4ccccc4c3C[C@H]2C1=O [XXIII, (6S,12aS)-2-Ethyl-6-(4-chlorophenyl)-2,3,6,7,12,12a-hexahydropyrazino[1’,2’:1,6]pyrido[3,4-b]indole-1,4-dione] | 
24 | 87 | CCN1CC(=O)N2[C@H](c3ccc(Cl)cc3)c3[nH]c4ccccc4c3C[C@H]2C1=O [XXIV, (6R,12aS)-2-Ethyl-6-(4-chlorophenyl)-2,3,6,7,12,12a-hexahydropyrazino[1’,2’:1,6]pyrido[3,4-b]indole-1,4-dione] | IC50 (human PDE5): 1200 nM
25 | 55 | CC(C)(C)N1CC(=O)N2[C@H](c3ccc(Cl)cc3)c3[nH]c4ccccc4c3C[C@@H]2C1=O [XXV, (6R,12aR)-2-tert-Butyl-6-(4-chlorophenyl)-2,3,6,7,12,12a-hexahydropyrazino[1’,2’:1,6]pyrido[3,4-b]indole-1,4-dione] | 
26 | 10 | CC(C)(C)N1CC(=O)N2[C@@H](c3ccc(Cl)cc3)c3[nH]c4ccccc4c3C[C@@H]2C1=O [XXVI, (6S,12aR)-2-tert-Butyl-6-(4-chlorophenyl)-2,3,6,7,12,12a-hexahydropyrazino[1’,2’:1,6]pyrido[3,4-b]indole-1,4-dione] | 
27 | 42 | CC(C)(C)N1CC(=O)N2[C@@H](c3ccc(Cl)cc3)c3[nH]c4ccccc4c3C[C@H]2C1=O [XXVII, (6S,12aS)-2-tert-Butyl-6-(4-chlorophenyl)-2,3,6,7,12,12a-hexahydropyrazino[1’,2’:1,6]pyrido[3,4-b]indole-1,4-dione] | 
28 | 55 | CC(C)(C)N1CC(=O)N2[C@H](c3ccc(Cl)cc3)c3[nH]c4ccccc4c3C[C@H]2C1=O [XXVIII, (6R,12aS)-2-tert-Butyl-6-(4-chlorophenyl)-2,3,6,7,12,12a-hexahydropyrazino[1’,2’:1,6]pyrido[3,4-b]indole-1,4-dione] | 

Row | Structure (SMILES) | inhibition at 50 µM (human PDE5) [%] | also measured
29 | CCN1CC(=O)N2[C@H](c3ccc(Cl)cc3)c3[nH]c4ccccc4c3C[C@@H]2C1=O [XXI, (6R,12aR)-2-Ethyl-6-(4-chlorophenyl)-2,3,6,7,12,12a-hexahydropyrazino[1’,2’:1,6]pyrido[3,4-b]indole-1,4-dione] | 102 | potency compared with tadalafil (human PDE5; PDE5 IC50 relative to tadalafil): two-fold; IC50 (human PDE5; read-out: IC50 PDE5A, Table 5 PDE panel): 3 nM; IC50 (PDE4B): > 50000 nM; IC50 (PDE3B): > 50000 nM; IC50 (PDE3B; [1]): > 50000 nM; IC50 (PDE11A; IC50 PDE11A cAMP, cAMP as substrate): 706 nM; IC50 (PDE11A; IC50 PDE11A cGMP, cGMP as substrate): 157 nM; Selectivity index IC50 (PDE11/PDE5) cGMP/cGMP (PDE11A; PDE11A with cGMP versus PDE5 with cGMP): 52.3
